Results: ChEMBL document CHEMBL1144027, “Synthesis and antimycobacterial evaluation of newer 1-cyclopropyl-1,4-dihydro-6-fluoro-7-(substituted secondary amino)-8-methoxy-5-(sub)-4-oxoquinoline-3-carboxylic acids” (Bioorg Med Chem, 2008)
In brackets after ≈: the same amount, converted by molar mass.

Assays:
[1] = test system: Mycolicibacterium smegmatis; assay: Antimycobacterial activity against Mycobacterium smegmatis MC2 by agar dilution method; assay type: functional
Outline: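 Agar dilution in Middlebrook 7H11 agar with OADC, run along NCCLS-recommended lines; M. smegmatis ATCC 14468 (MC2); MIC determined in duplicate.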

Vero = assay: Cytotoxicity against african green monkey Vero cells after 72 hrs by MTT assay; assay type: cell-based; conditions: Chlorocebus sabaeus
Outline: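 Mammalian Vero cells exposed to compounds at 62.5 µg/ml for 72 h; viability read by cellular conversion of MTT to formazan (Cell Titer 96 non-radioactive proliferation assay).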

[2] = target: DNA gyrase subunit B (Mycobacterium smegmatis (strain ATCC 700084 / mc(2)155), UniProt A0QNE0); assay: Inhibition of Mycobacterium smegmatis MC2 DNA gyrase GyrB ATPase supercoiling activity; set-up: species or system Mycolicibacterium smegmatis
Outline: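 Gyrase purified from M. smegmatis MC2 cells; compounds in DMSO pre-incubated with enzyme, then 400 ng relaxed pUC18 added in 35 mM Tris-HCl pH 7.5, 5 mM MgCl2, 25 mM K glutamate, 2 mM spermidine, 2 mM ATP, BSA, tRNA, 5% glycerol; 30 min; heat-stopped 65 °C 15 min; agarose gel, ethidium bromide staining; ciprofloxacin 10 µg/ml and 5% DMSO controls.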

Mus musculus [3] = assay: Phototoxicity in Swiss albino mouse assessed as ear thickness at 140 mg/kg, po after 4 hrs of irradiation; assay type: organism-based; set-up: dose 140 mg/kg, route oral; conditions: in vivo
Outline: (§1)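 Female Swiss albino mice (~2 months, 20-25 g), fasted ≥18 h, single 140 mg/kg oral gavage dose; groups of 6 (compound, lomefloxacin HCl 140 mg/kg, 0.5% carboxymethylcellulose vehicle 10 ml/kg); UV irradiation 4 h (~18 J/cm²) right after dosing; both ears scored for erythema, oedema, thickness pre-dose, at end of irradiation, and ~24-96 h; thickness given as mean of both ears ± SEM.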

Mus musculus [4] = assay: Phototoxicity in Swiss albino mouse assessed as ear thickness at 140 mg/kg, po after 24 hrs of irradiation; assay type: organism-based; set-up: dose 140 mg/kg, route oral; conditions: in vivo; outline: as §1
Mus musculus [5] = assay: Phototoxicity in Swiss albino mouse assessed as ear thickness at 140 mg/kg, po after 48 hrs of irradiation; assay type: organism-based; set-up: dose 140 mg/kg, route oral; conditions: in vivo; outline: as §1
Mus musculus [6] = assay: Phototoxicity in Swiss albino mouse assessed as ear thickness at 140 mg/kg, po after 72 hrs of irradiation; assay type: organism-based; set-up: dose 140 mg/kg, route oral; conditions: in vivo; outline: as §1
Mus musculus [7] = assay: Phototoxicity in Swiss albino mouse assessed as ear thickness at 140 mg/kg, po after 96 hrs of irradiation; assay type: organism-based; set-up: dose 140 mg/kg, route oral; conditions: in vivo; outline: as §1
Mus musculus [8] = assay: Phototoxicity in Swiss albino mouse assessed as erythema incidence at 140 mg/kg, po after 24 hrs of irradiation; assay type: organism-based; set-up: dose 140 mg/kg, route oral; conditions: in vivo; outline: as §1
Mus musculus [9] = assay: (§2) Phototoxicity in Swiss albino mouse assessed as erythema incidence at 140 mg/kg, po after 48 hrs of irradiation; assay type: organism-based; set-up: dose 140 mg/kg, route oral; conditions: in vivo; outline: as §1
Mus musculus [10] = assay: as §2; assay type: organism-based; set-up: dose 140 mg/kg, route oral; conditions: in vivo; outline: as §1; remark: listed apart in the source
Mus musculus [11] = assay: Phototoxicity in Swiss albino mouse assessed as erythema incidence at 140 mg/kg, po after 96 hrs of irradiation; assay type: organism-based; set-up: dose 140 mg/kg, route oral; conditions: in vivo; outline: as §1
[12] = test system: Mycobacterium tuberculosis; assay: Antimycobacterial activity against Mycobacterium tuberculosis H37Rv by agar dilution method; assay type: functional
Outline: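 Agar dilution MIC on Middlebrook 7H11 agar with OADC, following the NCCLS-recommended approach, run in duplicate. The MDR clinical isolate was resistant to isoniazid, rifampicin, ethambutol and ofloxacin.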

[13] = test system: Mycobacterium tuberculosis; assay: Antimycobacterial activity against Mycobacterium tuberculosis ATCC 35801 infected in CD1 mouse assessed as bacterial load in lungs at 25 mg/kg, ip after 10 days; assay type: functional; conditions: route intraperitoneal
Outline: (§3)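 Female CD-1 mice, 6 weeks old, six per group, infected IV via caudal vein with ~10⁷ viable organisms. Intraperitoneal treatment started 10 days after inoculation and ran 10 days. At 35 days post-infection, spleens and right lungs were homogenised and serially 10-fold diluted onto 7H10 agar, incubated 4 weeks at 37 °C in ambient air. CFU compared with vehicle-treated controls.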

[14] = test system: Mycobacterium tuberculosis; assay: Antimycobacterial activity against Mycobacterium tuberculosis ATCC 35801 infected in CD1 mouse assessed as bacterial load in spleen at 25 mg/kg, ip after 10 days; assay type: functional; conditions: route intraperitoneal; outline: as §3
[15] = test system: Mycobacterium tuberculosis; assay: Antimycobacterial activity against Mycobacterium tuberculosis ATCC 35801 infected in CD1 mouse assessed as bacterial load in lungs at 50 mg/kg, ip after 10 days; assay type: functional; conditions: route intraperitoneal; outline: as §3
[16] = test system: Mycobacterium tuberculosis; assay: Antimycobacterial activity against Mycobacterium tuberculosis ATCC 35801 infected in CD1 mouse assessed as bacterial load in spleen at 50 mg/kg, ip after 10 days; assay type: functional; conditions: route intraperitoneal; outline: as §3
Mus musculus [17] = assay: Phototoxicity in Swiss albino mouse assessed as erythema incidence at 140 mg/kg, po after 4 hrs of irradiation; assay type: organism-based; set-up: dose 140 mg/kg, route oral; conditions: in vivo; outline: as §1

Chain of DNA gyrase subunit B (Mycobacterium smegmatis (strain ATCC 700084 / mc(2)155), UniProt A0QNE0) (A0QNE0 whole entry): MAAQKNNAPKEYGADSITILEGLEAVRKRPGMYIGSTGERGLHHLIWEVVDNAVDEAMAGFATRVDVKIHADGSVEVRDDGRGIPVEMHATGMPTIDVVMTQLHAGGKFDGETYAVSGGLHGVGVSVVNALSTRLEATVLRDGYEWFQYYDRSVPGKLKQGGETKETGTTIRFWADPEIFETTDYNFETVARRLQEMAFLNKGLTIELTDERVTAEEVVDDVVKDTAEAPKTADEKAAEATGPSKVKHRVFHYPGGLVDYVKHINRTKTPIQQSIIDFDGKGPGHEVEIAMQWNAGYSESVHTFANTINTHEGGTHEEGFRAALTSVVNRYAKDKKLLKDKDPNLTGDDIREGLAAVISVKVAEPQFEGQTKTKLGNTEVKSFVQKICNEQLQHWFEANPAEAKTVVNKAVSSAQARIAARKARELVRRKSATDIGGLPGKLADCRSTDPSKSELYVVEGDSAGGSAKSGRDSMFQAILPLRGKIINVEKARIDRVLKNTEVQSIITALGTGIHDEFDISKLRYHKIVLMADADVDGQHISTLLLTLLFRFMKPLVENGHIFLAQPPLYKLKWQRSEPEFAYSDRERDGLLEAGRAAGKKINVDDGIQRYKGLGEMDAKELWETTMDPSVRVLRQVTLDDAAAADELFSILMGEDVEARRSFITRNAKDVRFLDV

Structure (SMILES) | MIC [1] [µM] | IC50 (Vero) [µM] | MIC [12] [µM] | other results
CCN(CC)C(=O)C1CCCN(c2c(F)cc3c(=O)c(C(=O)O)cn(C4CC4)c3c2OC)C1 (stereo not drawn) | 0.85 (≈ 0.391 µg/mL) | 136 | 1.69 (≈ 0.777 µg/mL) | IC50 [2]: > 109 µM; Activity (Mus musculus [3]): 0.38 mm; Activity (Mus musculus [4]): 0.36 mm; Activity (Mus musculus [5]): 0.37 mm; Activity (Mus musculus [6]): 0.39 mm; Activity (Mus musculus [7]): 0.39 mm; Activity (Mus musculus [8]): Non-toxic; Activity (Mus musculus [9]): Non-toxic; Activity (Mus musculus [10]): Non-toxic; Activity (Mus musculus [11]): Non-toxic
COc1c(N2CCN(C(=O)c3ccco3)CC2)c(F)c([N+](=O)[O-])c2c(=O)c(C(=O)O)cn(C3CC3)c12 | 12.5 (≈ 6.25 µg/mL) | – | 6.25 (≈ 3.13 µg/mL) | –
NNC(=O)c1ccncc1 [ISONIAZID] | 45.6 (≈ 6.25 µg/mL) | > 456 | 0.36 (≈ 0.0494 µg/mL) | Activity [13]: 5.86; Activity [14]: 4.71
COc1c(N2CCN(Cc3ccc4c(c3)OCO4)CC2)c(F)c(N)c2c(=O)c(C(=O)O)cn(C3CC3)c12 | 6.13 (≈ 3.13 µg/mL) | – | 3.06 (≈ 1.56 µg/mL) | –
COc1c(N2CCn3cc(C(=O)O)nc3C2)c(F)cc2c(=O)c(C(=O)O)cn(C3CC3)c12 | 7.08 (≈ 3.13 µg/mL) | 141 | 3.53 (≈ 1.56 µg/mL) | –
CCN(CC)C(=O)C1CCCN(c2c(F)c([N+](=O)[O-])c3c(=O)c(C(=O)O)cn(C4CC4)c3c2OC)C1 (stereo not drawn) | 12.4 (≈ 6.25 µg/mL) | 124 | 1.55 (≈ 0.782 µg/mL) | –
COc1c(N2CCN(C)C(c3ccccc3)C2)c(F)cc2c(=O)c(C(=O)O)cn(C3CC3)c12 (stereo not drawn) | 27.7 (≈ 12.5 µg/mL) | – | 13.8 (≈ 6.25 µg/mL) | –
COc1c(N2CCC3(CC2)OCCO3)c(F)cc2c(=O)c(C(=O)O)cn(C3CC3)c12 | 1.86 (≈ 0.778 µg/mL) | 149 | 0.93 (≈ 0.389 µg/mL) | Activity [15]: 6.12; Activity [16]: 6.41; IC50 [2]: > 119 µM
COc1c(N2CCn3cc(C(=O)O)nc3C2)c(F)c([N+](=O)[O-])c2c(=O)c(C(=O)O)cn(C3CC3)c12 | 6.42 (≈ 3.13 µg/mL) | 128 | 3.12 (≈ 1.52 µg/mL) | –
COc1c(N2CCC(O)(c3ccc(Cl)cc3)CC2)c(F)c([N+](=O)[O-])c2c(=O)c(C(=O)O)cn(C3CC3)c12 | 11.8 (≈ 6.25 µg/mL) | – | 5.88 (≈ 3.13 µg/mL) | –
COc1ccc(CC2C3=C(CCCC3)CCN2c2c(F)cc3c(=O)c(C(=O)O)cn(C4CC4)c3c2OC)cc1 (stereo not drawn) | 2.93 (≈ 1.56 µg/mL) | 117 | 1.46 (≈ 0.778 µg/mL) | IC50 [2]: 75.1 µM
COc1c(N2CCC3(CC2)OCCO3)c(F)c([N+](=O)[O-])c2c(=O)c(C(=O)O)cn(C3CC3)c12 | 6.75 (≈ 3.13 µg/mL) | 135 | 0.84 (≈ 0.389 µg/mL) | –
COc1c(N2CCN(C(c3ccccc3)c3ccc(Cl)cc3)CC2)c(F)cc2c(=O)c(C(=O)O)cn(C3CC3)c12 (stereo not drawn) | 44.5 (≈ 25 µg/mL) | – | 11.1 (≈ 6.25 µg/mL) | –
COc1c(N2CCN(C(=O)c3ccco3)CC2)c(F)cc2c(=O)c(C(=O)O)cn(C3CC3)c12 | 13.7 (≈ 6.25 µg/mL) | – | 13.7 (≈ 6.25 µg/mL) | –
COc1c(N2COCC2(C)C)c(F)cc2c(=O)c(C(=O)O)cn(C3CC3)c12 | 16.6 (≈ 6.25 µg/mL) | 166 | 4.14 (≈ 1.56 µg/mL) | –
COc1c(N2CCN(Cc3ccc4c(c3)OCO4)CC2)c(F)c([N+](=O)[O-])c2c(=O)c(C(=O)O)cn(C3CC3)c12 | 1.44 (≈ 0.778 µg/mL) | 116 | 0.35 (≈ 0.189 µg/mL) | Activity (Mus musculus [3]): 0.27 mm; Activity (Mus musculus [4]): 0.28 mm; Activity (Mus musculus [5]): 0.3 mm; Activity (Mus musculus [6]): 0.33 mm; Activity (Mus musculus [7]): 0.31 mm; Activity (Mus musculus [17]): Non-toxic; Activity (Mus musculus [8]): Non-toxic
CCn1cc(C(=O)O)c(=O)c2cc(F)c(N3CCNC(C)C3)c(F)c21 (stereo not drawn) [LOMEFLOXACIN] | – | – | – | Activity (Mus musculus [3]): 0.4 mm; Activity (Mus musculus [4]): 0.48 mm; Activity (Mus musculus [5]): 0.53 mm; Activity (Mus musculus [6]): 0.64 mm; Activity (Mus musculus [7]): 0.6 mm; Activity (Mus musculus [17]): Toxic; Activity (Mus musculus [8]): Toxic; Activity (Mus musculus [9]): Toxic; Activity (Mus musculus [10]): Toxic; Activity (Mus musculus [11]): Toxic
COc1ccc(CC2C3=C(CCCC3)CCN2c2c(F)c(N)c3c(=O)c(C(=O)O)cn(C4CC4)c3c2OC)cc1 (stereo not drawn) | 5.72 (≈ 3.13 µg/mL) | 114 | 2.85 (≈ 1.56 µg/mL) | –
